In ChEMBL document CHEMBL4414584, “Targeting of Fumarate Hydratase from Mycobacterium tuberculosis Using Allosteric Inhibitors with a Dimeric-Binding Mode” (J Med Chem, 2019):
≈ marks a conversion by molar mass, not a printed value. Calls of active or inactive are those of the source. No cut-off for these calls is given here.

Experiments:
[1] = system: Mycobacterium tuberculosis; experiment: Antimycobacterial activity against Mycobacterium tuberculosis H37Rv assessed as reduction in bacterial growth incubated for 2 weeks in GAST-Fe media by 2-fold serial dilution method; assay type: functional; conditions: for MIC: 336 h
How it was run: (§1)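 H37Rv grown in the test medium to OD 0.2–0.4, diluted to OD 0.0002 and added 1:1 to a two-fold serial dilution series of compound. Plates incubated 37 °C for two weeks, then MIC determined.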

[2] = system: Mycobacterium tuberculosis; experiment: Antimycobacterial activity against Mycobacterium tuberculosis H37Rv assessed as reduction in bacterial growth incubated for 2 weeks in 7H9/glucose media by 2-fold serial dilution method; assay type: functional; conditions: for MIC: 336 h; how it was run: as §1
[3] = system: Mycobacterium tuberculosis; experiment: Antimycobacterial activity against Mycobacterium tuberculosis H37Rv assessed as reduction in bacterial growth incubated for 2 week in 7H9/ADC media by 2-fold serial dilution method; assay type: functional; conditions: for MIC: 336 h; how it was run: as §1
[4] = Inhibition of Mycobacterium tuberculosis fumarate hydratase expressed in Escherichia coli BL21(DE3) using fumaric acid as substrate preincubated for 5 mins followed by substrate addition incubated for 2 mins and measured at 24 secs interval for 10 mins by spectrometric method
How it was run: (§2)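 Coupled assay: Mtb fumarase (33.3 nM) with citrate synthase, malate dehydrogenase, acetyl-CoA (267 µM) and NAD+ (200 µM) in 250 mM Tris pH 8.0, 5 mM MgCl2. Ligand in DMSO pre-equilibrated 5 min at 25 °C, then fumaric acid added. A340 read every 24 s over 10 min. Slope corrected by no-substrate control and normalised to uninhibited control.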

[5] = system: Mycobacterium tuberculosis; experiment: Antimycobacterial activity against Mycobacterium tuberculosis H37Rv assessed as reduction in bacterial growth incubated for 2 weeks in 7H9/DPPC media by 2-fold serial dilution method; assay type: functional; conditions: for MIC: 336 h; how it was run: as §1
[6] = system: Mycobacterium tuberculosis; experiment: (§3) Inhibition of Mycobacterium tuberculosis fumarate hydratase expressed in Escherichia coli BL21(DE3) at 100 to 1000000 uM using fumaric acid as substrate preincubated for 5 mins followed by substrate addition incubated for 2 mins and measured at 24 secs interval for 10 mins by spectrometric method; how it was run: as §2
[7] = system: Mycobacterium tuberculosis; experiment: Binding affinity to Mycobacterium tuberculosis fumarate hydratase expressed in Escherichia coli BL21(DE3) assessed as change in melting temperature at 5 mM by Sypro orange dye based differential scanning fluorimetry
[8] = system: Mycobacterium tuberculosis; experiment: as §3, with “50” for “100 to 1000000”, “method relative to control” for “method”; how it was run: as §2
[9] = Inhibition of N-terminal His6-tagged Mycobacterium tuberculosis fumarate hydratase expressed in Escherichia coli BL21(DE3) using fumaric acid as substrate preincubated for 10 mins followed by substrate addition and measured immediately by fluorescence-based HTS assay
[10] = system: Mycobacterium tuberculosis; experiment: Binding affinity to Mycobacterium tuberculosis fumarate hydratase expressed in Escherichia coli BL21(DE3) assessed as change in melting temperature at 0.625 mM by Sypro orange dye based differential scanning fluorimetry
[11] = system: Mycobacterium tuberculosis; experiment: Antimycobacterial activity against Mycobacterium tuberculosis H37Rv assessed as growth inhibition at 250 uM supplemented with fresh medium containing compound for every 3 days for 7 days relative to control; assay type: functional

Compound	Activity [1]	Activity [2]	Activity [3]	IC50 [4] [µM]	Activity [5]	inhibition [8] [%]	also measured
COc1ccc2c(c1)CCN(S(=O)(=O)c1ccc(OC)c(NC(=O)Cc3n[nH]c(=O)c4ccccc34)c1)CC2	inactive	inactive	inactive	0.67	inactive	–	–
COc1ccc(S(=O)(=O)N2CCS(=O)(=O)CC2)cc1NC(=O)Cc1n[nH]c(=O)c2ccccc12	inactive	inactive	inactive	13	inactive	–	–
O=C(O)Cc1nnc(O)c2ccccc12	–	–	–	–	–	–	inhibition [6]: inactive; ΔTm [7]: -0.4 °C
COc1ccc(S(=O)(=O)N2CCCCCC2)cc1NC(=O)Cc1ccncc1	inactive	inactive	inactive	–	inactive	< 10	–
COc1ccc(S(=O)(=O)N2CCOCC2)cc1NC(=O)Cc1n[nH]c(=O)c2ccccc12	inactive	inactive	inactive	12	inactive	–	–
COc1ccc(S(=O)(=O)N2CCCCCC2)cc1N	–	–	–	–	–	–	inhibition [6]: inactive; ΔTm [7]: -0.7 °C
CNS(=O)(=O)c1ccc(OC)c(NC(=O)Cc2n[nH]c(=O)c3ccccc23)c1	–	–	–	57	–	–	–
COc1ccc2[nH]cc(CC(=O)Nc3cc(S(=O)(=O)N4CCCCCC4)ccc3OC)c2c1	–	–	–	–	–	38	MIC [1]: > 100 µM; MIC [2]: > 100 µM; MIC [3]: > 100 µM; MIC [5]: 12.5 µM (≈ 5.89 µg/mL)
CC(=O)Nc1cccc(S(=O)(=O)N2CCCCCC2)c1	–	–	–	–	–	–	inhibition [6]: inactive; ΔTm [7]: -0.4 °C
COc1ccc(S(=O)(=O)N2CCc3ccccc3CC2)cc1NC(=O)Cc1n[nH]c(=O)c2ccccc12	inactive	inactive	inactive	0.67	inactive	–	–
COc1ccc(S(=O)(=O)N2CCCCCC2)cc1NC(=O)CCc1c[nH]c2ccccc12	–	–	–	–	–	12	MIC [1]: > 100 µM; MIC [2]: 25 µM (≈ 11.4 µg/mL); MIC [3]: > 100 µM; MIC [5]: 9.4 µM (≈ 4.28 µg/mL)
COc1ccc(S(=O)(=O)N2CCCCCCC2)cc1NC(=O)Cc1n[nH]c(=O)c2ccccc12	–	–	–	4	–	–	MIC [1]: > 100 µM; MIC [2]: 25 µM (≈ 12.1 µg/mL); MIC [3]: > 100 µM; MIC [5]: 19 µM (≈ 9.21 µg/mL)
O=C(Cc1nnc(O)c2ccccc12)Nc1cccc(S(=O)(=O)N2CCCCCC2)c1	–	–	–	–	–	16	–
COc1ccc(S(=O)(=O)Nc2ccccc2)cc1NC(=O)Cc1n[nH]c(=O)c2ccccc12	inactive	inactive	inactive	17	inactive	–	–
COc1ccc(S(=O)(=O)N2CCCCC2)cc1NC(=O)Cc1n[nH]c(=O)c2ccccc12	inactive	inactive	inactive	4.4	inactive	–	–
Nc1cccc(S(=O)(=O)N2CCCCCC2)c1	–	–	–	–	–	–	inhibition [6]: inactive; ΔTm [7]: -1.2 °C
COc1ccc(S(=O)(=O)N2CCc3cc(OC)c(OC)cc3C2)cc1NC(=O)Cc1n[nH]c(=O)c2ccccc12	inactive	inactive	inactive	3.4	inactive	–	–
Cc1ccc(S(=O)(=O)N2CCCCCC2)cc1NC(=O)Cc1n[nH]c(=O)c2ccccc12	–	–	–	–	–	< 10	–
COc1ccc(S(=O)(=O)N2CCCCCC2)cc1NC(=O)Cc1nnc(O)c2ccccc12	–	–	–	2	–	> 90	IC50 [9]: 2.5 µM; ΔTm [10]: 3.9 °C; MIC [1]: > 100 µM; MIC [2]: > 100 µM; MIC [3]: > 100 µM; MIC [5]: > 100 µM; growth inhibition (GI) [11]: 65%

Compound	Activity [1]	Activity [2]	Activity [3]	IC50 [4] [µM]	Activity [5]	inhibition [8] [%]	also measured
COc1ccc(S(=O)(=O)N2CCCCCC2)cc1NC(C)=O	–	–	–	–	–	–	inhibition [6]: inactive; ΔTm [7]: -0.6 °C
COc1ccc(S(=O)(=O)N2CCCCCC2)cc1NC(=O)Cc1noc2ccccc12	–	–	–	–	–	< 10	–
CNS(=O)(=O)c1ccc(OC)c(NC(C)=O)c1	–	–	–	–	–	–	inhibition [6]: inactive; ΔTm [7]: -0.4 °C
COc1ccc(S(=O)(=O)N2CC3CC(C2)c2ccccc23)cc1NC(=O)Cc1n[nH]c(=O)c2ccccc12	–	–	–	–	–	44	–
COc1ccc(S(=O)(=O)N2CCc3ccccc3C2)cc1NC(=O)Cc1n[nH]c(=O)c2ccccc12	inactive	inactive	inactive	2.2	inactive	–	–
CCOC(=O)Cc1nnc(O)c2ccccc12	–	–	–	–	–	–	inhibition [6]: inactive; ΔTm [7]: -0.6 °C
COc1ccc(S(=O)(=O)N2CCCCCC2)cc1NC(=O)Cc1coc2ccccc12	–	–	–	–	–	< 10	MIC [1]: > 100 µM; MIC [2]: 9.4 µM (≈ 4.16 µg/mL); MIC [3]: > 100 µM; MIC [5]: 6.3 µM (≈ 2.79 µg/mL)
COc1ccc(S(=O)(=O)N2CCN(C)CC2)cc1NC(=O)Cc1n[nH]c(=O)c2ccccc12	inactive	inactive	inactive	38	inactive	–	–
COc1ccc(S(=O)(=O)N2CCCCCC2)cc1NC(=O)Cc1c[nH]c2ccccc12	–	–	–	–	–	27	MIC [1]: > 100 µM; MIC [2]: 100 µM (≈ 44.2 µg/mL); MIC [3]: > 100 µM; MIC [5]: 9.4 µM (≈ 4.15 µg/mL)
COc1ccccc1NC(=O)Cc1n[nH]c(=O)c2ccccc12	–	–	–	–	–	–	inhibition [6]: inactive; ΔTm [7]: -0.4 °C
COc1ccc(S(=O)(=O)N2CCCCCC2)cc1NC(=O)Cc1cccc2ccccc12	inactive	inactive	inactive	–	inactive	21	–
Nc1cc(S(=O)(=O)N2CCCCCC2)ccc1O	–	–	–	–	–	–	inhibition [6]: inactive; ΔTm [7]: -1.6 °C
COc1ccc(S(=O)(=O)N2CCSCC2)cc1NC(=O)Cc1n[nH]c(=O)c2ccccc12	inactive	inactive	inactive	4.7	inactive	–	–
COc1ccc(S(=O)(=O)N2CCCCCC2)cc1NC(=O)Cc1ccnc2ccccc12	inactive	inactive	inactive	4.1	inactive	86	–
COc1ccc(S(=O)(=O)NCc2ccccc2)cc1NC(=O)Cc1n[nH]c(=O)c2ccccc12	–	–	–	–	–	53	–
COc1ccc(S(=O)(=O)N2CCCCCC2)cc1NC(=O)Cn1cnc2ccccc21	–	–	–	–	–	< 10	–
COc1ccc(S(=O)(=O)N2CCCCCC2)cc1	–	–	–	–	–	–	inhibition [6]: inactive; ΔTm [7]: 0.1 °C
COc1ccc(C(=O)N2CCCCCC2)cc1NC(=O)Cc1n[nH]c(=O)c2ccccc12	–	–	–	–	–	14	–
